Data as given in ChEMBL document CHEMBL1126891 (J Med Chem, 1993).

Legend:
[1] = system: Human alphaherpesvirus 2; experiment: Inhibitory activity against Herpes simplex virus 2 in vero cells at 100 uM; format: functional; conditions: Human alphaherpesvirus 2, Vero
[2] = system: MRC5; experiment: Inhibitory concentration against VZV in MRC5 cells; format: functional, cell-based; conditions: Homo sapiens
[3] = system: Vero; experiment: Inhibitory concentration against HSV-2 in vero cells; format: functional, cell-based; conditions: Chlorocebus sabaeus
Summary of the method: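 HSV-2 plaque reduction assay in Vero cells; the value is reported as IC50 in µM.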

[4] = system: Vero; experiment: Inhibitory concentration against HSV-1 in vero cells; format: functional, cell-based; conditions: Chlorocebus sabaeus
[5] = system: Vero; experiment: Cytotoxicity against vero cells; format: cell-based; conditions: Chlorocebus sabaeus
[6] = system: MRC5; experiment: Inhibitory concentration against human cytomegalovirus (HCMV1) in MRC5 cells; format: functional, cell-based
[7] = target: T1, DNA polymerase alpha catalytic subunit (Homo sapiens, UniProt P09884); experiment: Percent inhibition of DNA polymerase alpha at 100 uM
T1 sequence (P09884 whole entry): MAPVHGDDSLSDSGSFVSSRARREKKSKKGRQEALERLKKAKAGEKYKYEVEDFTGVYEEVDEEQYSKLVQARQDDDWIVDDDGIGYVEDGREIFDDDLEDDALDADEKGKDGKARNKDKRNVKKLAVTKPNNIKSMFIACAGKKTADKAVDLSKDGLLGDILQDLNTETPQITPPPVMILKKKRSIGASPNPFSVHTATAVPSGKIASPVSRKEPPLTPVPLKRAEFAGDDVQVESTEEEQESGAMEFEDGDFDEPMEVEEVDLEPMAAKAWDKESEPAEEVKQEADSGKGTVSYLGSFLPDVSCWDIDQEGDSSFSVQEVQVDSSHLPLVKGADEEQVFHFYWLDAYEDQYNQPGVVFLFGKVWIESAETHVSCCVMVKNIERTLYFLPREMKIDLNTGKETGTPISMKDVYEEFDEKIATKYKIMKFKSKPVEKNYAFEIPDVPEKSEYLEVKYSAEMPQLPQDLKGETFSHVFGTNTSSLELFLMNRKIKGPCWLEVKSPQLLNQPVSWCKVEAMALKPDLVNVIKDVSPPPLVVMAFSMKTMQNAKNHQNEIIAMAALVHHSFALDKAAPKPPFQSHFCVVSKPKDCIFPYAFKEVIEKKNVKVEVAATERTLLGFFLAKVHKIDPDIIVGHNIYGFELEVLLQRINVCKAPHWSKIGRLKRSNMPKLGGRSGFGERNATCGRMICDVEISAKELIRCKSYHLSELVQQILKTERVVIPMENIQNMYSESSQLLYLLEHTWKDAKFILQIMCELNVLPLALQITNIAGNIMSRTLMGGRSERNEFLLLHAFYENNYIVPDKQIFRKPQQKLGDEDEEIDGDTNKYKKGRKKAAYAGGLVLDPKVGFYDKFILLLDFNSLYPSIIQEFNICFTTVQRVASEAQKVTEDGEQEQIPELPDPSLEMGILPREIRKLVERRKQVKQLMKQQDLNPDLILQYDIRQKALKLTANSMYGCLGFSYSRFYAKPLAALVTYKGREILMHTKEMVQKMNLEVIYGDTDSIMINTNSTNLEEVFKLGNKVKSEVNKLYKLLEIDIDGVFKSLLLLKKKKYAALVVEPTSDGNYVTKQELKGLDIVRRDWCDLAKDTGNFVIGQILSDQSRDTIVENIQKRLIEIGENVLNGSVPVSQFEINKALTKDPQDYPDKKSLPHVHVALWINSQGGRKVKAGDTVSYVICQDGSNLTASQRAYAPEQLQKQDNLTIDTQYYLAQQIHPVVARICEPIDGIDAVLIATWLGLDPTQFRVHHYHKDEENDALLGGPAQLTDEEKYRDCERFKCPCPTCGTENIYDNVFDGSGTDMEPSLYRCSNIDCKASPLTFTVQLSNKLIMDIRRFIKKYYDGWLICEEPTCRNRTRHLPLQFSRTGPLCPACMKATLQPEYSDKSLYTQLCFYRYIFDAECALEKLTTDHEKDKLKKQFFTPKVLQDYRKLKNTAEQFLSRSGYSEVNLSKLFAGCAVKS

[8] = target: T1, DNA polymerase alpha catalytic subunit; experiment: Effective concentration against DNA polymerase alpha; format: single protein
Summary of the method: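 DNA polymerase α enzyme assay using activated calf thymus DNA as template, with no NaCl or KCl added.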

[9] = system: Nucleic Acid; experiment: Effective concentration against DNA polymerase of Herpes simplex virus 2 (HSV-2); format: nucleic-acid assay, Human alphaherpesvirus 2
[10] = Toxicity observed in vero cells; format: cell-based; conditions: Chlorocebus sabaeus

C[C@@]1(CO)[C@@H](O)CC[C@]2(C)c3cc(O)ccc3CC[C@@H]12
inhibition at 100 µM [1]: 34%

C[C@@]1(CO)[C@@H](O)CC[C@@]2(C)c3cc(O)c(CO)cc3CC[C@@H]12
IC50 [2]: > 100 µM | IC50 [3]: > 100 µM | IC50 [4]: > 200 µM | IC50 [5]: > 500 µM | IC50 [6]: > 100 µM

COc1ccc2c(c1)[C@@]1(C)CC[C@@H](O)[C@@](C)(CO)[C@@H]1CC2
inhibition at 100 µM [1]: 36%

C[C@@]1(CO)CCC[C@]2(C)c3cc(O)c(CO)cc3CC[C@@H]12
inhibition at 100 µM [1]: 0%

C[C@@]1(CO)[C@H](O)CC[C@@]2(C)c3cc(O)c(CO)cc3CC[C@@H]12
IC50 [2]: > 100 µM | IC50 [3]: > 100 µM | IC50 [4]: 222 µM | IC50 [5]: > 500 µM | IC50 [6]: > 100 µM

COc1ccc2c(c1)[C@@]1(C)CCC[C@@](C)(C(=O)O)[C@@H]1CC2
inhibition [7]: 4% | inhibition at 100 µM [1]: 31%

C[C@@]1(C(=O)O)CCC[C@]2(C)c3cc(O)c(C=O)cc3CC[C@@H]12
inhibition at 100 µM [1]: 0% | EC50 [8]: 5 µM

COc1ccc2c(c1)[C@@]1(C)CC[C@H](O)[C@@](C)(CO)[C@@H]1CC2
inhibition at 100 µM [1]: 10%

COc1cc2c(cc1CO)CC[C@H]1[C@](C)(CO)[C@@H](O)CC[C@]21C
IC50 [2]: > 100 µM | IC50 [3]: > 100 µM | IC50 [4]: > 100 µM | IC50 [5]: > 500 µM | IC50 [6]: > 100 µM

C[C@@]1(CO)[C@H](O)CC[C@]2(C)c3cc(O)c(CO)cc3CC[C@@H]12
inhibition at 100 µM [1]: 90% | IC50 [2]: > 100 µM | EC50 [8]: 4 µM | IC50 [3]: > 100 µM | IC50 [4]: 133 µM | IC50 [5]: > 500 µM | IC50 [6]: 76 µM

COc1cc2c(cc1CO)CC[C@H]1[C@](C)(CO)[C@H](O)CC[C@]21C
IC50 [2]: > 100 µM | IC50 [3]: > 100 µM | IC50 [4]: > 100 µM | IC50 [5]: > 500 µM | IC50 [6]: > 100 µM

C[C@@]1(CO)[C@H](O)CC[C@@]2(C)[C@H]1CC[C@H]1C[C@@H]3C[C@@]12CC[C@]3(O)CO [APHIDICOLIN]
EC50 [9]: 5 µM

COC(=O)[C@]1(C)CCC[C@]2(C)c3cc(OC)c(C=O)cc3CC[C@@H]12
inhibition [10]: 100%

C[C@@]1(CO)[C@@H](O)CC[C@]2(C)c3cc(O)c(CO)cc3CC[C@@H]12
inhibition at 100 µM [1]: 19% | IC50 [2]: > 100 µM | EC50 [8]: 7 µM | IC50 [3]: > 100 µM | IC50 [4]: 198 µM | IC50 [5]: > 500 µM | IC50 [6]: > 100 µM

C[C@@]1(CO)[C@H](O)CC[C@]2(C)C3=C[C@H](O)[C@H](CO)C[C@@H]3CC[C@@H]12
inhibition at 100 µM [1]: 0%

COc1ccc2c(c1)[C@@]1(C)CCC[C@@](C)(N)[C@@H]1CC2
inhibition at 100 µM [1]: 100% | EC50 [8]: 1 µM

COc1cc2c(cc1CO)CC[C@H]1[C@](C)(C(=O)O)CCC[C@]21C
inhibition at 100 µM [1]: 13%

C[C@@]1(CO)[C@H](O)CC[C@]2(C)c3cc(O)ccc3CC[C@@H]12
inhibition at 100 µM [1]: 25% | EC50 [8]: 8 µM

COc1cc2c(cc1CO)CC[C@H]1[C@](C)(CO)CCC[C@]21C
inhibition [7]: 3% | inhibition [10]: 100%

C[C@@]1(C(=O)O)CCC[C@]2(C)c3cc(O)c(CO)cc3CC[C@@H]12
inhibition at 100 µM [1]: 15%

COC(=O)[C@]1(C)CCC[C@]2(C)c3cc(OC)c(CO)cc3CC[C@@H]12
inhibition at 100 µM [1]: 100%
